“And” between values parts separate entries of the source, which are not always exact repeats. Identical values can stand only once. Like-named read-outs stand apart in the source and are kept apart here. Marks after values point to notes of the source that are not given here.
What was measured:
[1] = system: patients with recurrent malignant glioma; test: Phase I dose escalation; assay type: in vivo, human
How it was run: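 Dose assignment used accelerated titration, then 3 + 3. Planned levels were 1, 2, 4, 8 and 16 mg/kg, given BID on Mon/Wed/Fri for 2 weeks per 28-day cycle, as an oral suspension. Toxicity was assessed at baseline and before each cycle, graded by CTCAE v4.0. Dose was held for grade II toxicity and cut by 30% or one level for grade III. DSMB approval was required before each cohort change.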

[2] = system: recurrent glioblastoma (GBM); test: Clinical outcome: PFS, OS, MRI response; assay type: in vivo, human
How it was run: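 Oral dosing as weight-based powder reconstituted into a liquid suspension just before intake, BID on Mon/Wed/Fri for 2 weeks of each 28-day cycle, for up to 12 cycles or until progression. MRI at baseline, then about every 2–3 months, scored by iRANO on FLAIR and post-contrast T1WI. Intention-to-treat population. Kaplan–Meier estimates of PFS and OS, with OS counted from initial diagnosis.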

[3] = PK of WP1066 in human plasma; assay type: in vivo; conditions: 1-8 mg/kg oral
p-STAT3 (Y705) in PBMCs = test: Intracellular p-STAT3 staining of patient PBMCs by flow cytometry; assay type: in vivo, human
How it was run: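 Blood was processed at once because the p-STAT3 signal decays ex vivo. Ficoll-isolated PBMCs (6 × 10^6 in PBS) were fixed in 2% paraformaldehyde (final) for 10 min at 37°C, then permeabilised in ice-cold 90% methanol for 30 min. Staining was PE-anti-p-STAT3 (Y705) for 1 h at RT, in duplicate wells, with duplicate isotype-control wells and one unstained well. Duplicate specimens were run in parallel. Read-out was % p-STAT3+ PBMCs by flow cytometry versus baseline (0 h); paired t-test.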

PBMCs = test: Immune monitoring of patient PBMCs; assay type: in vivo, human; conditions: for Th1 to Th2 ratio: % CD3+ CD4+ IFN-γ+ divided by % CD3+ CD4+ IL-4+ T cells; for Cytotoxic CD8 to Treg ratio: % CD3+ CD8+ IFN-γ+ divided by % CD3+ CD4+ CD25+ Foxp3+ cells
How it was run: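 PBMCs were taken at C1D1 0 and 4 h, C1D2 0 h, and C1D8 0 and 4 h, then isolated from heparinised blood on Ficoll 1077. Cells were held 4–5 h at 37°C in T cell medium with protein transport inhibitor, Fc-blocked 15 min on ice, and given fixable viability dye 30 min at 4°C. Surface staining, fix/perm and intracellular staining followed, then flow cytometry. Th1:Th2 = %CD3+CD4+IFN-γ+ / %CD3+CD4+IL-4+. CD8:Treg = %CD3+CD8+IFN-γ+ / %CD3+CD4+CD25+FoxP3+.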

[4] = system: established intracerebral melanoma; conditions: versus 0% of vehicle control mice (p = 0.0076); cited from earlier work
[5] = system: genetically engineered murine models of gliomas; conditions: p < 0.01; cited from earlier work
[6] = no reference given, cited from earlier work
[7] = i.v. 40 mg/kg, no reference given, cited from earlier work
[8] = three weeks after the last administration; range: 0.52-4.0; no reference given; cited from earlier work
glioma cancer cells = conditions: read-out: direct IC50 of glioma cancer cells; cited from earlier work
[9] = system: immune modulatory effects; conditions: cited from earlier work
GL261 glioma model = conditions: cited from earlier work
[10] = count in enrolled patient population (n = 8), all dose levels
[11] = sum over all toxicities, enrolled patient population (n = 8)
[12] = 1 mg/kg, C1D1 0 h (baseline before first dose)
[13] = 2 mg/kg, C1D1 0 h (baseline before first dose)
[14] = 4 mg/kg, C1D1 0 h (baseline before first dose)
[15] = 8 mg/kg, C1D1 0 h (baseline before first dose)

C[C@H](NC(=O)/C(C#N)=C/c1cccc(Br)n1)c1ccccc1 [WP1066]
hematological events such as thrombocytopenia or lymphopenia ([1]; 8 patients, 1-8 mg/kg): no significant hematological events
treatment-related deaths ([1]; 8 patients, 1-8 mg/kg): No treatment-related deaths occurred
patients with the most common adverse event, grade 1 nausea and diarrhea ([1]; 8 patients, all dose levels): 50%
Alanine aminotransferase increased, Grade 1 [1, 10]: 1
Alanine aminotransferase increased, Grade 2 [1, 10]: 1
Cardiac disorders, other-sinus rhythm probable left atrial enlargement, Grade 1 [1, 10]: 1
Cholesterol high, Grade 1 [1, 10]: 1
Creatinine increase, Grade 1 [1, 10]: 1
Diarrhea, Grade 1 [1, 10]: 4
Diarrhea, Grade 2 [1, 10]: 1
Gastrointestinal disturbance, Grade 1 [1, 10]: 1
Heartburn, Grade 1 [1, 10]: 1
Lymphocyte count decrease, Grade 1 [1, 10]: 1
Lymphocyte count decrease, Grade 2 [1, 10]: 3
Lymphocyte count decrease, Grade 3 [1, 10]: 0
Lymphocyte count decrease, Grade 4 [1, 10]: 0
Lymphocyte count decrease, Grade 5 [1, 10]: 0
Nausea, Grade 1 [1, 10]: 4
Neutrophil count decreased, Grade 1 [1, 10]: 2
Neutrophil count decreased, Grade 2 [1, 10]: 0
Neutrophil count decreased, Grade 3 [1, 10]: 0
Neutrophil count decreased, Grade 4 [1, 10]: 0
Neutrophil count decreased, Grade 5 [1, 10]: 0
Platelet count decrease, Grade 1 [1, 10]: 1
Platelet count decrease, Grade 2 [1, 10]: 0
Platelet count decrease, Grade 3 [1, 10]: 0
Platelet count decrease, Grade 4 [1, 10]: 0
Platelet count decrease, Grade 5 [1, 10]: 0
Vomiting, Grade 1 [1, 10]: 1
White blood cell decrease, Grade 1 [1, 10]: 3
White blood cell decrease, Grade 2 [1, 10]: 1
White blood cell decrease, Grade 3 [1, 10]: 0
White blood cell decrease, Grade 4 [1, 10]: 0
White blood cell decrease, Grade 5 [1, 10]: 0
tolerability of the oral formulation ([1]; dose level 4 (8 mg/kg), all three subjects): oral aversion to the formulation
Total toxicities, Grade 2 [1, 11]: 6
Total toxicities, Grade 3 [1, 11]: 0
Total toxicities, Grade 4 [1, 11]: 0
Total toxicities, Grade 5 [1, 11]: 0
6-month PFS (PFS6) rate ([2]; 8 patients): 0%
longest response duration ([2]; 8 patients): exceeded 3.25 months
estimated 1-year OS rate ([2]; Kaplan-Meier, 8 patients): 100%
median overall survival (OS) ([2]; from the time of the initial diagnosis, 95% CI: 22.5 months-NA months): 25 months
Survival weeks ([2]; individual patient at 1 mg/kg): Alive
Survival weeks ([2]; individual patient at 2 mg/kg): 65 weeks
Survival weeks ([2]; individual patients at 4 mg/kg, 4 mg/kg): 108 weeks and 109 weeks and 194 weeks
Survival weeks ([2]; individual patients at 8 mg/kg, 8 mg/kg): 115 weeks and 98 weeks and Alive
dose dependence of Cmax [3]: dose dependent increase in the Cmax
% of p-STAT3+ PBMC (p-STAT3 (Y705) in PBMCs; [12]): 39.9%
% of p-STAT3+ PBMC (p-STAT3 (Y705) in PBMCs; 1 mg/kg, C1D1 4 h): 33.4%
% of p-STAT3+ PBMC (p-STAT3 (Y705) in PBMCs; 1 mg/kg, C1D2 0 h): 31.8%
% of p-STAT3+ PBMC (p-STAT3 (Y705) in PBMCs; 1 mg/kg, C1D8 0 h): 19.3%
% of p-STAT3+ PBMC (p-STAT3 (Y705) in PBMCs; 1 mg/kg, C1D8 4 h): 15.7%
% of p-STAT3+ PBMC (p-STAT3 (Y705) in PBMCs; [13]): 38.1%
% of p-STAT3+ PBMC (p-STAT3 (Y705) in PBMCs; 2 mg/kg, C1D1 4 h): 33.8%
% of p-STAT3+ PBMC (p-STAT3 (Y705) in PBMCs; 2 mg/kg, C1D2 0 h): 31.5%
% of p-STAT3+ PBMC (p-STAT3 (Y705) in PBMCs; 2 mg/kg, C1D8 0 h): 27.6%
% of p-STAT3+ PBMC (p-STAT3 (Y705) in PBMCs; 2 mg/kg, C1D8 4 h): 34.8%
% of p-STAT3+ PBMC (p-STAT3 (Y705) in PBMCs; [14]): 35.0% and 27.8% and 35.9%
% of p-STAT3+ PBMC (p-STAT3 (Y705) in PBMCs; 4 mg/kg, C1D1 4 h): 28.2% and 30.9% and 36.0%
% of p-STAT3+ PBMC (p-STAT3 (Y705) in PBMCs; 4 mg/kg, C1D2 0 h): 26.9% and 29.7% and 45.8%
% of p-STAT3+ PBMC (p-STAT3 (Y705) in PBMCs; 4 mg/kg, C1D8 0 h): 37.7% and 27.3%
% of p-STAT3+ PBMC (p-STAT3 (Y705) in PBMCs; 4 mg/kg, C1D8 4 h): 22.7% and 21.1% and 35.3%
lowest dose with p-STAT3 suppression in peripheral blood (PBMCs) (p-STAT3 (Y705) in PBMCs; oral BID, longitudinal administration): 1 mg/kg
% IFN-γ+ CD8 T cells (PBMCs; [12]): 8.3%
% of FoxP3 Tregs (PBMCs; [12]): 6.9%
Th1 to Th2 ratio (PBMCs; 1 mg/kg, C1D1 0 h (baseline)): 0.3
Cytotoxic CD8 to Treg ratio (PBMCs; 1 mg/kg, C1D1 0 h (baseline)): 1.2
% IFN-γ+ CD8 T cells (PBMCs; 1 mg/kg, C1D8 4 h): 45.3%
% of FoxP3 Tregs (PBMCs; 1 mg/kg, C1D8 4 h): 3.9%
Th1 to Th2 ratio (PBMCs; 1 mg/kg, C1D8 4 h): 1.0
Cytotoxic CD8 to Treg ratio (PBMCs; 1 mg/kg, C1D8 4 h): 11.7
% IFN-γ+ CD8 T cells (PBMCs; [13]): 8.8%
% of FoxP3 Tregs (PBMCs; [13]): 8.8%
% IFN-γ+ CD8 T cells (PBMCs; 2 mg/kg, C1D8 4 h): 7.0%
% of FoxP3 Tregs (PBMCs; 2 mg/kg, C1D8 4 h): 7.6%
Th1 to Th2 ratio (PBMCs; 2 mg/kg, C1D8 4 h): 0.5
Cytotoxic CD8 to Treg ratio (PBMCs; 2 mg/kg, C1D8 4 h): 0.9
% IFN-γ+ CD8 T cells (PBMCs; [14]): 4.6% and 0.9% and 4.0%
% of FoxP3 Tregs (PBMCs; [14]): 5.3^§ % and 4.9% and 4.0%
% of FoxP3 Tregs (PBMCs; 4 mg/kg, C1D8 4 h): 8.4% and 5.9%
% IFN-γ+ CD8 T cells (PBMCs; [15]): 27.4% and 31.7%
% of FoxP3 Tregs (PBMCs; [15]): 3.7% and 2.4% and 6.9%
Cytotoxic CD8 to Treg ratio (PBMCs; 8 mg/kg, C1D1 0 h (baseline)): 7.4 and 4.6
% IFN-γ+ CD8 T cells (PBMCs; 8 mg/kg, C1D8 4 h): 3.6% and 0.1%
% of FoxP3 Tregs (PBMCs; 8 mg/kg, C1D8 4 h): 5.4% and 2.1% and 5.8%
Th1 to Th2 ratio (PBMCs; 8 mg/kg, C1D8 4 h): 2.4 and 1.8
FoxP3+ Tregs in PBMCs versus baseline (PBMCs; after 172 h of treatment): not significantly altered
animals surviving long term [4]: 80%
increase in median survival time [5]: 55.5%
oral bioavailability ([6]; methylcellulose-based oral nanoparticle formulation): approximately 30%
mean peak plasma concentration ([6]; preclinical dose of 40 mg/kg): 4.31 µM
mean concentration within the brain ([7]; at 15 min): 162 µM
mean concentration within the brain ([7]; at 6 h): 6 µM
concentration within orthotopic brain tumors [8]: 2.3 µM
IC50 (glioma cancer cells): 2 to 5 µM
concentration at which immune modulatory effects start [9]: around 0.1 μM
therapeutic effect in combination with radiation therapy (GL261 glioma model; GL261 glioma model, lost in immune-incompetent animals): long-term survivors and enhanced median survival time relative to monotherapy
therapeutic effect as monotherapy (GL261 glioma model; preclinical murine studies, 60 mg/kg): failed to demonstrate any therapeutic effect
